Assay results reported in ChEMBL document CHEMBL1140965, “New 1-indanone thiosemicarbazone derivatives active against BVDV” (Eur J Med Chem, 2008).

Columns and labels:
[1] = Cytotoxicity against MDBK cells after 3 days by MTS/PMS assay; format: cell-based, Bos taurus; conditions: cattle
Procedure, shortened: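 MDBK cells seeded at 1 × 10^4 per well in MEM-FBS; serial compound dilutions added 24 h later (DMSO stocks 1 mg/mL). Cells proliferated 3 days at 37 °C. MTS/PMS was then added for 3 h at 37 °C and absorbance read at 490 nm. Viability is the percentage of untreated-cell absorbance. CC50 = 50% inhibition of proliferation, logarithmic interpolation from dose-response curves.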

[2] = test system: Bovine viral diarrhea virus 1; test: Antiviral activity against bovine viral diarrhoea virus type-1 NADL in MDBK cells assessed as inhibition of virus-induced cytopathic effect; format: functional, organism-based; conditions: Bovine viral diarrhea virus isolates and strains
Procedure, shortened: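 MDBK cells seeded at 1 × 10^4 per well in MEM-FBS, 24 h at 37 °C, 5% CO2; medium replaced with serial compound dilutions (DMSO stocks 1 mg/mL), then BVDV inoculum giving >80% CPE by 3 days at 37 °C. Uninfected and virus-only controls on each plate. Read-out is MTS/PMS in MEM-DHS, absorbance 490 nm. EC50 = 50% protection against CPE, logarithmic interpolation from dose-response curves.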

[3] = Selectivity index, ratio of CC50 for MDBK cells to EC50 for bovine viral diarrhoea virus type-1 NADL; format: toxicity, cell-based; conditions: cattle, read-out: Ratio CC50/EC50
Procedure, shortened: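 Ratio of CC50 to EC50. CC50 comes from a 3-day MTS/PMS proliferation assay on MDBK cells. EC50 comes from protection of MDBK cells against NADL-strain cytopathic effect after 3 days, read by MTS/PMS at 490 nm. Both values were derived by logarithmic interpolation from dose-response curves.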

Poliovirus 1 = test: Antiviral activity against poliovirus type-1 Sabin; format: functional, organism-based; conditions: Enterovirus C
Human alphaherpesvirus 1 = test: Antiviral activity against HSV1 F; format: functional, organism-based; conditions: Human alphaherpesvirus 1, F
[4] = test system: Vesicular stomatitis virus; test: Antiviral activity against Vesicular stomatitis virus type-1 Indiana; format: functional, organism-based
[5] = test system: Human immunodeficiency virus 1; test: Antiviral activity against HIV1; format: functional, organism-based

SMILES	CC50 at 72 h [1] [µM]	EC50 [2] [µM]	selectivity ratio [3]	EC50 (Poliovirus 1) [µM]	EC50 (Human alphaherpesvirus 1) [µM]	EC50 [4] [µM]	EC50 [5] [µM]
NC(=S)N/N=C1\CCc2ccccc21	156	18.1	8.6	–	–	–	–
Cc1cccc2c1CC/C2=N\NC(N)=S	165	8.13	20.3	–	–	–	–
Cc1ccc2c(c1)CC/C2=N\NC(N)=S	130	6.48	20.1	–	–	–	–
NC(=S)N/N=C1\CCc2cc(Cl)ccc21	> 27	8.8	> 3.07	–	–	–	–
COc1ccc2c(c1)CC/C2=N\NC(N)=S	149	18.8	7.93	–	–	–	–
Cc1cc2c(c(C)c1Cl)CC/C2=N\NC(N)=S	72.5	> 11.1	< 6.53	–	–	–	–
Cc1cc2c(c(C)c1Cl)/C(=N/NC(N)=S)CC2	80.7	7.4	10.9	–	–	–	–
COc1cccc2c1CC/C2=N\NC(N)=S	822	242	3.39	–	–	–	–
COc1ccc2c(c1)/C(=N/NC(N)=S)CC2	106	26	4.09	–	–	–	–
COc1ccc2c(c1OC)CC/C2=N\NC(N)=S	141	11.5	12.2	–	–	–	–
NC(=S)N/N=C1\CCc2cc(Br)ccc21	> 15	1.81	> 8.29	–	–	–	–
Cc1cc(C)c2c(c1)CC/C2=N\NC(N)=S	51.7	–	–	–	–	–	–
Cc1cc(C)c2c(c1Br)CC/C2=N\NC(N)=S	139	8.94	15.5	–	–	–	–
COc1cc2c(cc1OC)/C(=N/NC(N)=S)CC2	140	1.75	80.3	64	> 64	> 75.5	> 38
NC(=O)c1ncn([C@@H]2O[C@H](CO)[C@@H](O)[C@H]2O)n1 [RIBAVIRIN]	54	4.62	–	–	–	–	–
